Assay results from different studies.
Protocols differ between the studies behind these lines.

CC(=O)N[C@@H](Cc1ccccc1)C(=O)N[C@@H](Cc1ccccc1)C(=O)N1CCC[C@H]1C(=O)N[C@@H](CC(C)C)C(=O)NCC(=O)N[C@@H](CC(C)C)C(=O)N[C@@H](C)C(=O)NCC(=O)N[C@@H](CC(=O)O)C(=O)N[C@@H](CC(=O)O)C(=O)O — half-life (chemical stability; human, plasma; 1 mM, pH 7.4): 20.7 h
CC[C@H](C)[C@H](NC(=O)[C@H](CCC(=O)O)NC(=O)[C@H](CO)NC(=O)[C@@H](NC(=O)[C@@H](N)CO)C(C)C)C(=O)N[C@@H](CCC(N)=O)C(=O)N[C@@H](CC(C)C)C(=O)N[C@@H](CCSC)C(=O)N[C@@H](Cc1cnc[nH]1)C(=O)N[C@@H](CC(N)=O)C(=O)N[C@@H](CC(C)C)C(=O)NCC(=O)N[C@@H](CCCCN)C(=O)N[C@@H](Cc1cnc[nH]1)C(=O)N[C@@H](CC(C)C)C(=O)N[C@@H](CC(N)=O)C(=O)N[C@@H](CO)C(=O)N[C@@H](CCSC)C(=O)N[C@@H](CCC(=O)O)C(=O)N[C@@H](CCCN=C(N)N)C(=O)N[C@H](C(=O)N[C@@H](CCC(=O)O)C(=O)N[C@@H](Cc1c[nH]c2ccccc12)C(=O)N[C@@H](CC(C)C)C(=O)N[C@@H](CCCN=C(N)N)C(=O)N[C@@H](CCCCN)C(=O)N[C@@H](CCCCN)C(=O)N[C@@H](CC(C)C)C(=O)N[C@@H](CCC(N)=O)C(=O)N[C@@H](CC(=O)O)C(=O)N[C@H](C(=O)N[C@@H](Cc1cnc[nH]1)C(=O)N[C@@H](CC(N)=O)C(=O)N[C@@H](Cc1ccccc1)C(=O)O)C(C)C)C(C)C — compound remaining (chemical stability, HPLC; aqueous buffer; 0.5 mg/mL, 10 min, pH 6.5): 100%
COCCOc1cnc2ccn([C@H](C)c3nnc4c(F)cc(-c5cnn(C)c5)cn34)c(=O)c2c1 — half-life (human, plasma; oral, 25 mg, multiple doses, once daily, patients): 6.3 h
CC(C)(C)c1ccc(O)c(CN(Cc2cc(C(C)(C)C)ccc2O)C2CCC(NC(N)=O)CC2)c1 (stereo not drawn) — Vd (male C57BL/6 mouse, plasma; intraperitoneal, 10 mg/kg, single dose): 3.7 L
CC(C)n1cc(C#N)c2cc(-n3cc(C(=O)O)cn3)ccc21 — half-life (human, plasma; oral, 200 mg, single dose, fed, healthy volunteers): 15 h
CC(=O)OCOC(=O)C1CC(C)(C)N([O])C1(C)C (stereo not drawn) — half-life (chemical stability; bovine, serum): 0.567 h
C[C@]1(c2nc3c(C(N)=O)cccc3[nH]2)CCCN1 — AUC(0-inf) (male rhesus monkey, plasma; oral, 5 mg/kg, single dose): 3.7 µM·h
CC(C)(O)c1ccccc1-c1ccc2[nH]c(/C=C/c3ccc(C(F)(F)F)cc3)nc2c1 — half-life (male human, plasma; oral, 30 mg, single dose, fasted, healthy volunteers): 82.6 h
COc1ccc([C@@H]2CN(C(=O)[C@@H](O)CO)C[C@@]2(C)[C@@H](C)O)cc1OC1CN(c2ccc(C)cn2)C1 — half-life (human, plasma; oral, 30 mg, single dose, healthy volunteers): 12.3 h
